The list is not random: actives were taken first. Their share in the collection is about 1.4%.
PDI turbidity – PDI (human) enzyme inhibition; P07237; 350,000 tested, 0.052% active; PDI insulin aggregation turbidity, A650, 90 min; inhibition, % at 10 µM; AID 588391;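 active means mean inhibition across replicates of 30% or more, whatever share of single replicates reach that level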
Target sequence (P07237 whole entry, looked up): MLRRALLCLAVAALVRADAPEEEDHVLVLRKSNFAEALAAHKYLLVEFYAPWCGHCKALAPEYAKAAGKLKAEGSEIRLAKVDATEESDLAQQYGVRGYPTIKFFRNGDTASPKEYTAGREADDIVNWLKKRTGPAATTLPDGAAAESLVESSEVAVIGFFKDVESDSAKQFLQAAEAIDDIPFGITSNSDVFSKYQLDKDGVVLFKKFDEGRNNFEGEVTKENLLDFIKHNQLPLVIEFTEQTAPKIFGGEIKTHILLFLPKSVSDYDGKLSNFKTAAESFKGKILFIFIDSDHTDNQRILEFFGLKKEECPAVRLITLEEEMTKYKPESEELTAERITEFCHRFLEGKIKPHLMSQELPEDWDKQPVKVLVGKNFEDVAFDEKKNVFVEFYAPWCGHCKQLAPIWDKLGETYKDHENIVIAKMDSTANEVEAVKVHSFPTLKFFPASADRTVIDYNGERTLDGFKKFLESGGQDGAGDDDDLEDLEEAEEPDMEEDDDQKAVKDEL
ERp5 block – ERp5 (human) disulfide isomerase inhibition | AID 651711 | 350,000 tested, 0.05% active | inhibition, % at 9.99 µM | Q15084 | ERp5 insulin aggregation, absorbance 650 nm, 90 min;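 active means mean replicate inhibition above about 25%, with every replicate also reaching it, limit read from the data, passing the limit was not always enough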
GSIS activator – GLuc luminescence reporter in INS-1E cells, primary screen for activators of glucose-dependent secretion of insulin. AID 743287. 370,000 tested, 0.61% active. activation, % at 16.6 µM. INS-1E GLuc reporter insulin secretion, 2-3 h;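 active means lowest replicate activation of at least 40%, so every replicate reaches that level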
FN deposition inh – fibronectin deposition inhibition; inhibition, % at 12.6 µM; AH1F fibroblasts, Alexa488-fibronectin deposition fluorescence, overnight; 350,000 tested, 0.086% active;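 active means mean inhibition across replicates of 30% or more, regardless of how many single replicates reach that level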
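Test system: AH1F fibroblast monolayer depositing Alexa488-labelled fibronectin into matrix. Input: 10000 cells per well. Technique: fluorescence, ex 485 nm, em 525 nm. Buffer or medium: DMEM plus 2% serum, read in PBS. Timing: 1 h cell adhesion before compound, then overnight fibronectin incubation. Compound: single dose, pinned. Read-out basis: inhibition from reduced deposited-fibronectin fluorescence.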
HIV Env fusion – blocks HIV Env-driven cell-cell fusion | HeLa-JRFL Env/CEM21 cell fusion, luciferase | inhibition, % at 12.3 µM | 360,000 tested, 1.1% active | AID 651610;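 active means mean replicate inhibition score of at least 50 and every replicate individually at or above 50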
Numbers stand for hits; i = inactive; nt = not tested or not shown; [ ] = dose if it differs, or a comment.

SMILES	PDI turbidity	ERp5 block	GSIS activator	FN deposition inh	HIV Env fusion
COC(=O)c1ccc(Cn2c(O)c(N=NC(N)=S)c3ccccc32)o1	i	i	64.4	i	i
COc1ccc(-c2coc3c(C(=O)NCCc4ccccc4)cccc23)c(C)c1	i	i	nt	i	55
CC1(C)C(=O)C2(CCCCC2)C(=O)OC1c1cccn1-c1ccc([N+](=O)[O-])cc1 (stereo not given)	i	i	i	nt	72
CCOC(=O)Cn1c(=NC(=O)C(C)(C)C)sc2cc([N+](=O)[O-])ccc21	i	i	nt	i	i
COc1ccc(CNC(=O)c2cc(-c3ccc(OC)c(OC)c3)on2)cc1	i	nt	78	i	i
CCCOc1ccc(Br)cc1CSC(=N)N	i	i	i	i	62
COC(=O)[C@]1(C)N[C@H](CN(C)S(=O)(=O)c2ccc(OC(F)(F)F)cc2)[C@@H]2C(=O)N(Cc3ccccc3)C(=O)[C@@H]21	i	i	i	i	82
CC1=C(C(=O)OCc2ccc3c(c2)OCO3)C(c2ccc(O)c([N+](=O)[O-])c2)NC(=O)N1 (stereo not given)	i	i	i	i	i
CCCN1C[C@H](C)[C@@H](OC)CN(C)C(=O)c2ccc(NC(=O)c3cccc(OC)c3)cc2OC[C@@H]1C	nt	nt	i	i	nt
O=C(C[C@H]1CC[C@H](NC(=O)c2ccncc2)[C@H](CO)O1)NCCc1ccncc1	nt	i	i	i	i
N#C[C@H]1[C@H](c2ccccc2-c2cccc(F)c2)[C@@H](CO)N1C(=O)C1CCCC1	nt	i	i	i	i
O=C(C[C@H]1CC[C@H]2[C@@H](COC[C@H](O)CN2CCC(F)(F)F)O1)NCc1ccc(Oc2ccccc2)cc1	nt	nt	i	i	56.4[16.7 µM]
CN(C[C@@H](CC1CCCCC1)N(C[C@H](Cc1ccccc1)N(CCc1ccccc1)N=O)N=O)N=O	i	i	i	i	84
CN(C)C(=O)c1ccc(-c2ccc([C@@H]3[C@H](CO)N4CCCCN(CC5CC5)C[C@@H]34)cc2)cc1	nt	i	i	nt	nt
O=C(c1cccs1)N(Cc1ccc(Cl)cc1)C1CCS(=O)(=O)C1 (stereo not given)	i	i	48.4	i	i
C[C@@H](NC(=O)C[C@@H]1C=C[C@H](NC(=O)C2CCOCC2)[C@@H](CO)O1)c1ccccc1	nt	i	i	nt	i
O=C(NCCN1CCCCC1)[C@@H]1[C@@H](CO)[C@@H]2Cn3c(cccc3=O)[C@H]1N2C(=O)C1CC1	nt	i	i	nt	nt
CCOc1nc(CC(C)C)c2c(c1C#N)CC(C)(C)OC2	i	i	51	i	i
Cc1ccc2nc(Cl)nc(-c3ccccc3)c2c1	i	i	51.3	i	i
Cc1cccc([C@@H]2[C@@H]3C(=O)N(Cc4ccccc4)C(=O)[C@@H]3[C@]3(Cc4ccccc4)C(=O)N(c4ccccc4)C(=O)N23)c1	i	i	i	i	i
CC(=O)C1=C(C)NC(=S)NC1c1ccc(F)cc1 (stereo not given)	nt	i	nt	i	i
C[C@H](NC(=O)N(C)C[C@H]1OCc2ccccc2-c2ccccc2C(=O)N([C@H](C)CO)C[C@@H]1C)c1ccccc1	nt	nt	i	i	nt
CCOC(=O)Cn1c(S(=O)(=O)Cc2ccc(Cl)cc2)nc(-c2ccccc2)c1-c1ccccc1	i	nt	nt	i	114
Cn1nnnc1Sc1ncnc2scc(-c3ccc(F)cc3)c12	i	nt	60.7	nt	83.5
O=S(=O)(NCCc1csc(-c2cccnc2)n1)c1ccc(Cl)s1	nt	i	nt	i	121.9
O=C(C[C@H]1CC[C@@H]2[C@H](COC[C@@H](O)CN2Cc2ccc3c(c2)OCO3)O1)N1CCCCC1	nt	nt	i	i	i
C/C=C/c1ccc2c(c1)O[C@@H](CN(C)C(=O)c1ccccc1F)[C@H](C)CN([C@H](C)CO)S2(=O)=O	nt	i	i	i	i

Screening results deposited in PubChem BioAssay by Broad Institute.
